Experimental data as given in ChEMBL document CHEMBL1156172, “Substituted hydrazinecarbothioamide as potent antitubercular agents: synthesis and quantitative structure-activity relationship (QSAR)” (2010).
In brackets after ≈: the same amount, converted by molar mass.

Test system: Mycobacterium tuberculosis
Assay: Antituberculosis activity against Mycobacterium tuberculosis H37Rv after 4 weeks by agar slant proportion method
Type: functional
Details: for MIC: Mycobacterium tuberculosis, H37Rv, 672 h
In short: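 M. tuberculosis H37Rv inoculated onto drug-containing slants at 105 bacilli per tube, then incubated 4 weeks at 37 °C (proportion method). MIC taken as the lowest concentration of compound giving no visible growth of the inoculated bacilli; reported in μg/mL.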

Compound	MIC	-logMIC
C/C(=N\NC(=S)Nc1ccc(I)cc1)c1ccc([N+](=O)[O-])cc1	> 12.5 µg/mL	–
C/C(=N\NC(=S)Nc1ccc(Br)cc1)c1ccc(Br)cc1	0.8 µg/mL (≈ 1.87 µM)	0.097
C/C(=N\NC(=S)NNc1ccc(C)cc1)c1ccc(Br)cc1	1.56 µg/mL (≈ 4.13 µM)	–
C/C(=N\NC(=S)NNC(=O)c1cccnc1)c1ccc(Br)cc1	6.25 µg/mL (≈ 15.9 µM)	-0.796
C/C(=N\NC(=S)Nc1cccc(Cl)c1Cl)c1ccc([N+](=O)[O-])cc1	> 12.5 µg/mL	–
C/C(=N\NC(=S)Nc1cc(C)ccn1)c1ccc(Br)cc1	0.4 µg/mL (≈ 1.1 µM)	0.398
C/C(=N\NC(=S)Nc1cc(C)ccn1)c1ccc([N+](=O)[O-])cc1	3.12 µg/mL (≈ 9.47 µM)	-0.494
CC(=O)C1(c2ccccc2)CCN(NC(=S)N/N=C(\C)c2ccc(Br)cc2)CC1	0.8 µg/mL (≈ 1.69 µM)	0.097
COc1ccc(NC(=S)N/N=C(\C)c2ccc(Br)cc2)cc1	0.8 µg/mL (≈ 2.11 µM)	0.097
C/C(=N\NC(=S)Nc1cccc(Cl)c1Cl)c1ccc(Br)cc1	0.4 µg/mL (≈ 0.959 µM)	0.398
COc1ccc(NNC(=S)N/N=C(\C)c2ccc(Br)cc2)cc1	1.56 µg/mL (≈ 3.97 µM)	-0.193
C/C(=N\NC(=S)Nc1ccncc1)c1ccc(Br)cc1	> 12.5 µg/mL	–
C/C(=N\NC(=S)Nc1ccccc1F)c1ccc(Br)cc1	3.12 µg/mL (≈ 8.52 µM)	–
C/C(=N\NC(=S)Nc1cccc(C)c1)c1ccc([N+](=O)[O-])cc1	> 12.5 µg/mL	–
C/C(=N\NC(=S)NN)c1ccc(Br)cc1	> 12.5 µg/mL	–
C/C(=N\NC(=S)Nc1ccccc1[N+](=O)[O-])c1ccc(Br)cc1	0.4 µg/mL (≈ 1.02 µM)	0.398
C/C(=N\NC(=S)Nc1ccncc1C)c1ccc(Br)cc1	> 12.5 µg/mL	–
C/C(=N\NC(=S)Nc1ccc(I)cc1)c1ccc(Br)cc1	0.8 µg/mL (≈ 1.69 µM)	0.097
C/C(=N\NC(=S)NN1CCN(c2ccccc2Cl)CC1)c1ccc(Br)cc1	3.12 µg/mL (≈ 6.68 µM)	–
C/C(=N\NC(=S)Nc1ccc(Br)cc1)c1ccc([N+](=O)[O-])cc1	6.25 µg/mL (≈ 15.9 µM)	-0.796
C/C(=N\NC(=S)Nc1ccccc1F)c1ccc([N+](=O)[O-])cc1	> 12.5 µg/mL	–
COc1ccc(NC(=S)N/N=C(\C)c2ccc([N+](=O)[O-])cc2)cc1	> 12.5 µg/mL	–
CC[C@@H](CO)NCCN[C@@H](CC)CO [ETHAMBUTOL]	0.1 µg/mL (≈ 0.489 µM)	–
NNC(=O)c1ccncc1 [ISONIAZID]	0.02 µg/mL (≈ 0.146 µM)	–
